The results in this text go back to ChEMBL document CHEMBL3351932, “Discovery of BI 207524, an indole diamide NS5B thumb pocket 1 inhibitor with improved potency for the potential treatment of chronic hepatitis C virus infection” (J Med Chem, 2014).

The nature of data set [1]: Cmax in rat at 10 mg/kg, po. The data set is classed as ADME, organism-based. Also on record: dose 10 mg/kg, route oral. Particulars: in vivo. An outline of the steps: (§1)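 Single-compound oral PK after overnight fast; 10 mg/kg given as suspension in 0.5% methylcellulose and 0.3% Tween-80, with or without 1% NMP as added solubilizer; N=3 per dose and route. Plasma kept on ice, centrifuged at 4°C, stored near -20°C, extracted by solid phase, quantified by HPLC-UV or LC/MS against blank-plasma standards (LOQ 7 ng/mL); non-compartmental analysis.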

A short description of data set [2]: Plasma concentration in rat at 4 mg/kg, po cassette dosing after 2 hrs. The data set is classed as ADME, organism-based. Further details: dose 4 mg/kg, route oral. An outline of the steps:
(§2)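 Cassette screen: mixture of 4 compounds, each at 4 mg/kg, dosed orally to 2 rats; plasma sampled at 1 h and 2 h, solid-phase extracted and quantified by HPLC-UV or LC/MS against calibration standards in blank plasma (LOQ 7 ng/mL).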

Data set [3] is described as follows: Half life in rat at 2 mg/kg, iv. Further details: dose 2 mg/kg, route intravenous. The data set is classed as ADME, organism-based. As to conditions: in vivo. The method in brief:
(§3)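 Fasted animals dosed IV by bolus at 2 mg/kg in 70% PEG-400:30% water; N=3 per dose and route. Plasma separated at 4°C, stored near -20°C, solid-phase extracted, assayed by HPLC-UV or LC/MS with blank-plasma calibration (r2 > 0.99, LOQ 7 ng/mL); parameters from non-compartmental analysis.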

Data set [4] is described as follows: Half life in human liver microsomes. The data set is classed as ADME. In general terms: Liver microsomes are a subcellular fraction often used to study metabolism.
Data set [5] in a line: Plasma concentration in rat at 4 mg/kg, po cassette dosing after 1 hr. The data set is classed as ADME, organism-based. Also on record: dose 4 mg/kg, route oral. The method in brief:
as §2

The nature of data set [6]: Inhibition of Hepatitis C virus genotype 1b Con1 NS5B RNA dependent RNA polymerase activity using Bright-Glo luciferase substrate by cell-based 1b luciferase reporter assay. Further details: species or system Hepatitis C virus (isolate Con1). An outline of the steps:
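Cell-based genotype 1b luciferase reporter replicon assay; EC50 determined in duplicate, values averaged over at least two determinations.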
A general note: A reporter such as luciferase makes a cellular process visible.

Data set [7] is described as follows: Mean residence time in rat at 10 mg/kg, po. As to conditions: in vivo. Further details: dose 10 mg/kg, route oral. In kind it is ADME, organism-based. The method in brief: as §1
A short description of data set [8]: Clearance in rat at 2 mg/kg, iv. In kind it is ADME, organism-based. Further details: dose 2 mg/kg, route intravenous. Particulars: in vivo. The method in brief: as §3
Data set [9] can be described thus: Inhibition of HCV full-length NS5B polymerase. Also on record: species or system Hepacivirus hominis. The method in brief: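 Polymerase inhibition with full-length NS5B enzyme in a biochemical assay; IC50 averaged from duplicate measurements, at least two determinations.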
The nature of data set [10]: AUC in rat at 10 mg/kg, po. In kind it is ADME, organism-based. Further details: dose 10 mg/kg, route oral. As to conditions: plasma. The method in brief:
as §1

Data set [11] can be described thus: Permeability across apical to basolateral side in human Caco2 cells. The data set is classed as ADME, cell-based. Particulars: Caco-2, read-out: permeability. On the technique in general: Caco-2 monolayers are a common model of the intestinal barrier.
A short description of data set [12]: Oral bioavailability in rat at 10 mg/kg. In kind it is ADME, organism-based. As to conditions: in vivo. The method in brief: as §1
Data set [13] can be described thus: Volume of distribution at steady state in rat at 2 mg/kg, iv. In kind it is ADME, organism-based. Also on record: dose 2 mg/kg, route intravenous. Particulars: in vivo, read-out: Vdss. An outline of the steps: as §3
The nature of data set [14]: Lipophilicity, log D of the compound at pH 7.4. In kind it is physicochemical. Particulars: buffer.
Data set [15] concerns Hepatitis C virus. The experiment in a line: Antiviral activity against Hepatitis C virus genotype 1b assessed as shift in EC50 by cell-based replicon assay in presence of 40% human serum. The data set is classed as functional, Hepacivirus hominis.
Data set [16] concerns the target T1, Cytochrome P450 1A2 (Homo sapiens, UniProt P05177).
T1 sequence (P05177 whole entry): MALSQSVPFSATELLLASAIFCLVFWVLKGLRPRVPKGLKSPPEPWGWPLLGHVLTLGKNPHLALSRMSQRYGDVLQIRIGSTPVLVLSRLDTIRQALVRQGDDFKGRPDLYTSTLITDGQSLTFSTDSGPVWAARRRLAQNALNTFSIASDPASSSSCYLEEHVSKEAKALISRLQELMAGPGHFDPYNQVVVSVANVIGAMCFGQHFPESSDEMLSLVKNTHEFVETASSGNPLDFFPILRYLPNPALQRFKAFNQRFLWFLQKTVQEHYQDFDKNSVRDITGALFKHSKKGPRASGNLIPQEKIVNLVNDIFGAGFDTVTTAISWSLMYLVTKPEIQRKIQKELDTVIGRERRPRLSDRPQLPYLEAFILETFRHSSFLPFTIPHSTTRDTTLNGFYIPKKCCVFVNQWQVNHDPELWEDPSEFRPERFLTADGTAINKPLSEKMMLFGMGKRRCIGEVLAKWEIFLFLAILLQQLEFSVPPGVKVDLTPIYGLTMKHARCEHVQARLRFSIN
The experiment in a line: Inhibition of CYP1A2 (unknown origin). In kind it is ADME.

In data set [17] the target is Cytochrome P450 2C9 (Homo sapiens, UniProt P11712). The data set can be described thus: Inhibition of CYP2C9 (unknown origin). The data set is classed as ADME.
Chain of Cytochrome P450 2C9 (P11712 whole entry): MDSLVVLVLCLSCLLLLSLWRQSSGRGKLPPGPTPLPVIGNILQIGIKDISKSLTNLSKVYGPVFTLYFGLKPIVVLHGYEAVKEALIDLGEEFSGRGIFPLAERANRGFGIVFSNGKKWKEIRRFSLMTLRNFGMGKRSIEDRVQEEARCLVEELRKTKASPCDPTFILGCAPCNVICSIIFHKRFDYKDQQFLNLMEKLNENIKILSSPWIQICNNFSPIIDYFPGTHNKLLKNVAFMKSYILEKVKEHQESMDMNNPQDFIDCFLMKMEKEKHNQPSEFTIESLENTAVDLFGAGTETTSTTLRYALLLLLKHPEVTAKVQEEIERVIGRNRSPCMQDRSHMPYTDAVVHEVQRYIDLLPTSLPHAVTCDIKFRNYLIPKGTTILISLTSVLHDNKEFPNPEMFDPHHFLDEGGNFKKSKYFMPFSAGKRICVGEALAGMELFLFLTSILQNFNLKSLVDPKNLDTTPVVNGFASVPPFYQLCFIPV
Data set [18] can be described thus: Plasma protein binding in human. Particulars: read-out: PPB (converted). In kind it is ADME, cell-free.
A short description of data set [19]: Dissociation constant, pKa of the compound. The data set is classed as physicochemical. The method in brief:
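pKa derived from pH titration curves.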

Data set [20] is described as follows: Oral bioavailability in monkey at 10 mg/kg. The data set is classed as ADME, organism-based, Macaca mulatta. Particulars: rhesus monkey, in vivo. An outline of the steps: as §1
The target in data set [21] is Cytochrome P450 2D6 (Homo sapiens, UniProt P10635). The experiment in a line: Inhibition of CYP2D6 (unknown origin). In kind it is ADME.
Chain of Cytochrome P450 2D6 (P10635 whole entry): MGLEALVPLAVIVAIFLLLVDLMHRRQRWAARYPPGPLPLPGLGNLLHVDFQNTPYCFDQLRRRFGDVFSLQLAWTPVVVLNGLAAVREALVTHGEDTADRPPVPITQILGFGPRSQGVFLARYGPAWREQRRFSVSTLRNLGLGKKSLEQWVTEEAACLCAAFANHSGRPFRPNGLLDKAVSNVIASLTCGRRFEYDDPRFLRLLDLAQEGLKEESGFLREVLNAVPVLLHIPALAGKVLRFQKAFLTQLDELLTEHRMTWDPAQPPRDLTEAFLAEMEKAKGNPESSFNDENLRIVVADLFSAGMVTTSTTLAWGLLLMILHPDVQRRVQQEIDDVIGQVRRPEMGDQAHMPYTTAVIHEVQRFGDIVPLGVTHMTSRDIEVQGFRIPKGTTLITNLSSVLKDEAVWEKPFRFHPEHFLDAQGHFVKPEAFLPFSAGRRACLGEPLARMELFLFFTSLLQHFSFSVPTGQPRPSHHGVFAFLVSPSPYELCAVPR
Data set [22] is described as follows: Permeability across apical at pH6 to basolateral side at pH 7.4 in human Caco2 cells. In kind it is ADME, cell-based. As to conditions: Caco-2, pH 6, read-out: permeability. An outline of the steps:
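Caco-2 monolayer permeability measured apical to basolateral, apical side at pH 6.0 and basolateral at pH 7.4.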

The nature of data set [23]: Inhibition of recombinant Hepatitis C virus genotype 1b Con1 NS5B RNA dependent RNA polymerase delta21. Also on record: species or system Hepatitis C virus subtype 1b. The method in brief:
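Biochemical polymerase assay with C-terminally truncated genotype 1b NS5B∆21; IC50 taken as mean of duplicates.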

Data set [24] can be described thus: Cytotoxicity against human HuH7 cells assessed as cell viability by MTT assay. In kind it is cell-based. As to conditions: Huh-7 cells, read-out: TC50 (the source's name).

The term Cmax denotes the highest concentration seen after dosing. Usually half-life stands for the time in which the quantity being followed falls by half. As usually defined, the EC50 is the concentration giving half of the maximal effect. Broadly, the MRT is a mean duration of stay, worked out from the concentration-time curve. The term clearance denotes a measure of how efficiently the substance is removed, as volume per time. A word on the IC50: it is the point on the concentration scale where inhibition reaches its midpoint. The AUC is the area under the concentration-time curve, a measure of exposure. What is called bioavailability is dose-corrected exposure relative to a reference, in per cent. On to `CCOc1cc(NC(=O)C2(NC(=O)c3ccc4c(C5CCCC5)c(-c5ccc(F)cn5)n(C)c4c3)CCC2)ccc1/C=C/C(=O)O`, for which, in data set [1], the Cmax was 2200 nM. The compound also had a concentration at 2 h in [2] of 800 nM. Further, the half-life in data set [3] was 1.5 h; in [4] it was 1.2 h. The same compound had a concentration at 1 h in data set [5] of 1300 nM. The compound further returned an EC50 in data set [6] of 16 nM. Moreover, the MRT in [7] was determined as 3 h. This compound returned a clearance in [8] of 6.2 mL/min/kg. In data set [9], this compound came in with an IC50 of 110 nM. This compound displayed an AUC in data set [10] of 6.1 µM·h. Also, in [11], the Papp A→B came out at 17 ×10⁻⁶ cm/s. Also, the bioavailability in [12] was determined as 17%. For the same compound, in data set [13], the Vd amounted to 0.42 L/kg.

As a reminder, the logD is the decadic logarithm of the distribution of all forms, ionised or not, between an organic phase and buffer at a given pH. For orientation: pKa means the negative logarithm of the acid dissociation constant. `Cn1c(-c2ccccn2)c(C2CCCC2)c2ccc(C(=O)NC3(C(=O)Nc4ccc(/C=C/C(=O)O)cc4)CCC3)cc21` [BILB-1941] displayed a logD in [14] of 3.3. The “fold change (FC)” value in data set [15] worked out at 3. For the same compound, the IC50 in data set [16] was 13000 nM; in data set [17], 3500 nM; in data set [21], over 30000 nM; in data set [23] it was 67 nM; in data set [9] it was 60 nM. For the same compound, in data set [18], the fraction unbound was 0.008. The same compound yielded a pKa in data set [19] of 4.5. In addition, in data set [20], the bioavailability is 70%. In addition, the Papp A→B in [22] turned out to be 11 ×10⁻⁶ cm/s. This compound also came in with an AUC in data set [10] of 23 µM·h. The CC50 in data set [24] was determined as 93000 nM.
